ATG4B inhibitor = blocks human ATG4B protease cleavage of LC3 substrate | Q9Y4P1 | ATG4B cleavage of LC3-PLA2, NBD-HPC fluorescence, 1 h | inhibition, % at 8.33 µM | 0.51% of 340,000 active | AID 504462; in the data active = inhibition above about 40%
Myeloid diff 2 = promotes myeloid progenitor differentiation. calls only at 10 µM. ER-HoxA9 myeloid progenitors, lysozyme-GFP differentiation, flow cytometry. AID 624256. 1% of 360,000 active;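 active = normalized GFP-positive differentiation at or above the plate's own cutoff, the solvent-only control mean plus 3 SD; inconclusive = no clear call, values can overlap the other calls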;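 note: cells exposed to compound for four days before flow analysis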
Arr AP2 block = blocks beta-arrestin peptide binding to AP2 adaptin | inhibition, % at 10 µM | 0.31% of 340,000 active | FITC-arrestin peptide / GST-AP2 beads, flow cytometry; AP2 beta2 appendage carries R879A mutation | AID 504490;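 active = inhibition above a set limit, near 3 SD of compounds lacking own fluorescence, cut at about 54% in these data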;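 note: plate controls were DMSO wells for no effect and 5 µM unlabelled arrestin peptide for full effect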
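Assay system: GST-AP2 R879A bound to glutathione beads, E. coli-expressed; Medium: PBS with 0.05% Tween 20 and 0.1% BSA; Also added: fluorescein-tagged arrestin peptide at 50 nM final; Timing: 12 min plus 1 h, RT; Measured by: flow cytometry, FL1 (488/535 nm); Evaluation: percent drop in bead-associated FITC signal.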
ABCB6 inh MLPCN = blocks the human ABCB6 transporter; 0.19% of 360,000 active; AID 602162; fluorescence ratio to DMSO, % at 10 µM; K562-ABCB6 porphyrin accumulation, flow cytometry, 1 h; hits give low values;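 active = fluorescence ratio to DMSO below 75%, the collection mean minus 3 SD; inconclusive = too few cells collected in the well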;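 note: signal is porphyrin accumulated inside mitochondria; 100% equals median channel fluorescence of DMSO control wells; lower ratio means ABCB6 inhibition with less porphyrin fluorescence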
Granule exo inh = lytic granule exocytosis inhibition; TALL-104 LAMP-1 surface exposure, flow cytometry; cells stimulated with thapsigargin and PMA; inhibition, % at 10 µM; 0.66% of 360,000 active;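 active = inhibition above about 55%, limit read from the data; inconclusive = no clear call, values can overlap the other calls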
CendR NRP1 mod = NRP-1/CendR interaction modulation; O14786; FAM-RPARPAR peptide binding to NRP-1, fluorescence polarization; inhibition, % at 25 µM; 0.85% of 360,000 active; AID 602438;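 active = inhibition or corrected inhibition above about 18%, plus a signal ratio from 0.5 to 1.5, limit read from the data, passing the limit was not always enough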
Target sequence (O14786 whole entry, looked up): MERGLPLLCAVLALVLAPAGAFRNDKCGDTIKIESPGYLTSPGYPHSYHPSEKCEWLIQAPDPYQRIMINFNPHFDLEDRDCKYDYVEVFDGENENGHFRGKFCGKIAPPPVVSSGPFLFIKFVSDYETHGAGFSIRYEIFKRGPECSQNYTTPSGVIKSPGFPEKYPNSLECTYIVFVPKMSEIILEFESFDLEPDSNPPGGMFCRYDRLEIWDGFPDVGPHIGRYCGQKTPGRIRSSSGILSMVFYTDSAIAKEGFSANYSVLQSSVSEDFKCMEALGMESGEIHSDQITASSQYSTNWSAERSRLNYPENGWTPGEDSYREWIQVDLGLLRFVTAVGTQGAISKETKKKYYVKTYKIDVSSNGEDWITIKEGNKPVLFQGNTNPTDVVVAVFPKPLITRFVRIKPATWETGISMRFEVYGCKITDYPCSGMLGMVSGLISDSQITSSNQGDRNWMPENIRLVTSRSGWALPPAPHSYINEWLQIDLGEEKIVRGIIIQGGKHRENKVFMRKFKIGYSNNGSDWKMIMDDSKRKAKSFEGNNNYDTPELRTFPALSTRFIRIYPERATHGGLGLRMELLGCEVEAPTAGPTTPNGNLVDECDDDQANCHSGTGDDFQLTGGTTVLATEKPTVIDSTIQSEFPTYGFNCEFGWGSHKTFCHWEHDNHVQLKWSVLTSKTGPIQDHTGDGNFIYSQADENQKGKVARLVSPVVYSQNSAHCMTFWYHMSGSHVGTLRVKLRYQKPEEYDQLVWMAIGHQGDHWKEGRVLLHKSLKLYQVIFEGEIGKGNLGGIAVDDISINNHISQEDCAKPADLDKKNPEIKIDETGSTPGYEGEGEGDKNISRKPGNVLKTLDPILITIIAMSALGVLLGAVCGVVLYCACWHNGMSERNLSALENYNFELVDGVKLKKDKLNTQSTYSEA
Granule exo CP1 = lytic granule exocytosis inhibition; TALL-104 cells, LAMP-1 externalization, flow cytometry; stimulated with PMA plus thapsigargin; inhibition, % at 10 µM; AID 651954; shares compounds with Granule exo inh; 11% of 1,500 active; in the data active = inhibition above about 60%;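 note: 0% = stimulated vehicle wells and 100% = unstimulated wells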
Numbers without * were called inactive; i = inactive; ? = inconclusive; . = not tested or not shown. Compounds with a hit are over-represented: about 3.3% of the library has one in this group of screens.

SMILES | ATG4B inhibitor | Myeloid diff 2 | Arr AP2 block | ABCB6 inh MLPCN | Granule exo inh | CendR NRP1 mod | Granule exo CP1
CC(C)(C)S(=O)N1Cc2cc(C(=O)N[C@@H]3CCN(Cc4ccccc4)C3)nc(-c3cccc(-c4cc5ccccc5o4)c3)c2[C@@H]1CCO (some centres undefined) | . | i | . | 91 | 63* | -16 | 19
CC(C)n1nnnc1SCC(=O)Nc1cccc(F)c1 | -11 | i | 3 | 98 | -9 | 0 | .
CCc1ccc(/C=C2/Sc3ccccc3N(CC(=O)NCCCN3CCOCC3)C2=O)cc1 | -2 | i | -7 | 99 | 66* | -5 | 63*
COCCN(CCOc1cc(C)cc(C)c1)Cc1ccc(Cl)cc1 | -8 | i | 6 | 98 | 10 | 4 | .
Cc1nc(C(=O)NCc2ccccc2)sc1C1(C)CC(c2cccc([N+](=O)[O-])c2)=NO1 (centres undefined) | -3 | i | -1 | 96 | 59* | 7 | -5
NC(=O)CN(c1ccc(Oc2ccccc2)cc1)S(=O)(=O)c1ccccc1 | 13 | . | 0 | 101 | 1 | -6 | .
COc1ccc(C2/C=C\CN(C(=O)C3CC3)[C@H](Cc3ccccc3)C(=O)N2Cc2ccc(F)cc2)cc1 (some centres undefined) | 8 | i | -4 | 99 | 2 | 3 | .
COc1cc(C)ccc1OCc1cc(C(=O)N2CCC(c3ccc(F)cc3)C2)no1 (centres undefined) | 12 | i | 36 | 97 | 77* | 4 | -3
Nc1ccc(-c2nc3ccc(N)cc3o2)cc1 | -3 | i | 38 | 104 | 63* | -1 | -3
Cc1cccc(Cn2nc(C(C)(C)C)cc2C(=O)Nc2ccc(F)cc2)c1 | 0 | i | 7 | 93 | 56* | -7 | 0
O=C1c2oc3ccccc3c(=O)c2C(c2ccc(O)cc2)N1c1nccs1 (centres undefined) | -4 | i | 2 | 99 | -2 | -6 | .
CN(C(=O)COC(=O)c1ccc2ccccc2n1)c1ccccc1 | 5 | i | 0 | 104 | 14 | -6 | .
COc1ccccc1N(CC(=O)NCc1ccccc1C)S(=O)(=O)c1ccc(C)cc1 | 22 | i | -12 | 103 | 63* | 2 | -13
CCOC(=O)c1nnc(-c2ccccc2)nc1Sc1c(Cl)cccc1Cl | 0 | i | 6 | 89 | 96* | 10 | 57
CCOc1ccc(CN2CCN(c3ncnc4scc(-c5ccccc5)c34)CC2)cc1 | 7 | i | 9 | 95 | 87* | 0 | -11
CCCN(S(=O)(=O)c1ccccc1F)S(=O)(=O)c1ccccc1Br | 2 | ? | 1 | 100 | 57* | 14 | -5
CNC(=O)c1nc(C)c(C2(C)CC(c3cccc([N+](=O)[O-])c3)=NO2)s1 (centres undefined) | -2 | i | 5 | 97 | -4 | -8 | .
Cc1ccc(C(=O)c2c(C)oc3c2C(=O)C(=O)c2ccccc2-3)cc1 | 8 | ? | 2 | 102 | 103* | 9 | 42
CCOCCCNC(=S)N1C2CCC1CC(NC(=O)NC13CC4CC(CC(C4)C1)C3)C2 (centres undefined) | -12 | . | 16 | 94 | -2 | 1 | .
CCOc1ccc2[nH]c3c(N4CCN(c5ccccn5)CC4)ncnc3c2c1 | 2 | i | 29 | 91 | 88* | -6 | 10
Cc1csc2sc(-c3ccnc(SCC(=O)NCc4ccccc4)n3)c(C)c12 | -5 | . | 16 | 101 | 66* | -6 | -11
CCCCN1C(=O)NC2NC(=O)NC21 (centres undefined) | -12 | i | -1 | 86 | -3 | 6 | .
COc1ccc(CN2CCCC(N3CCN(c4cccc(Cl)c4)CC3)C2)cc1OC (centres undefined) | -2 | i | -3 | 97 | 67* | -1 | -15
CC1=NN(c2ccccc2)C(=O)C1CCC#N (centres undefined) | . | i | . | 96 | 17 | 4 | .
Cc1cccc(-n2nnc(C(=O)NCc3ccccn3)c2N)c1 | -11 | i | 5 | 98 | -4 | 3 | .
SMILES | ATG4B inhibitor | Myeloid diff 2 | Arr AP2 block | ABCB6 inh MLPCN | Granule exo inh | CendR NRP1 mod | Granule exo CP1
COc1ccc(S(=O)(=O)N(C)C)cc1NC(=O)CCCSc1ccccc1 | -2 | i | -5 | 101 | 95* | 8 | -5
COC(=O)C1CCN(CCCOc2ccc(CN3CCN(c4ccc([N+](=O)[O-])cc4)CC3)cc2)CC1 | -3 | i | -19 | 100 | 84* | -2 | -10
CC1=NN(c2ccccc2)C(c2ccco2)C1 (centres undefined) | 0 | i | 21 | 92 | 12 | 0 | .
COC(=O)c1c(NC(=O)CSc2nnc(CNc3ccc(Cl)cc3)o2)sc(C)c1C | -5 | i | -1 | 101 | 92* | 8 | -3
Cc1ccc2nc(N(CCCN(C)C)C(=O)c3sc4ccccc4c3Cl)sc2c1 | -2 | i | 9 | 89 | 8 | 6 | .
O=C(CSc1ncnc2c1cnn2CCc1ccccc1)Nc1cccc(C(F)(F)F)c1 | 10 | i | 2 | 92 | 83* | 7 | 3
Cc1cc(C(=O)Nc2ccncc2)ccc1[N+](=O)[O-] | 0 | i | 6 | 97 | -4 | -2 | .
COc1cc2c(cc1OC)CN(CC(=O)Nc1ccccc1C(=O)NCc1ccccc1)CC2 | -1 | . | 6 | 93 | -4 | -13 | .
COc1ccc(C2CC(c3ccccc3)n3nc(NC(=O)c4cccs4)nc3N2)cc1 (centres undefined) | 1 | i | 3 | 102 | -1 | 2 | .
N#Cc1ccc(C(=O)N2CCCCC2c2cc(C(=O)Nc3ccccc3Cl)no2)cc1 (centres undefined) | . | i | . | 102 | 1 | -2 | .
CN(C)CCCN1C(=O)c2cccc3c([N+](=O)[O-])ccc(c23)C1=O | -6 | ? | 18 | 125 | 57* | 29* | 9
COc1cc(C#Cc2c(-c3cncn3C)n(C)c3ccc(-c4ccc(OC)nc4)cc23)cc(OC)c1 | -6 | i | 15 | 99 | -8 | -8 | .
CC1(C(=O)NS(=O)(=O)c2cccc(Cl)c2)CCN1C(=O)COc1ccc(Cl)cc1 (centres undefined) | . | i | . | 104 | -5 | 2 | .
O=C(NCCc1ccccc1F)N[C@@H](Cc1ccccc1)C(=O)O | -3 | i | 7 | 97 | 3 | 1 | .
O=C(NC1CCCC1)C1C(c2ccc(C(F)(F)F)cc2)=Nc2ccccc2N1C(=O)c1cc2ccccc2[nH]1 (centres undefined) | . | i | . | . | 70* | -4 | -15
O=CNc1cc(-c2ccsc2)cn2c(-c3ccccc3)cnc12 | . | i | . | 110 | 71* | -45 | 82*
Cc1cccc(C)c1OCCCN1CCCC1 | -2 | i | -4 | 103 | -3 | -5 | .
COc1cc(CN2CCCC(N3CCN(c4ccccc4C)CC3)C2)cc(Cl)c1O (centres undefined) | 19 | i | 12 | 95 | 57* | -2 | -3

Screens: PubChem BioAssay, several laboratories
